The values below come from ChEMBL document CHEMBL1781979, “The discovery of novel calcium sensing receptor negative allosteric modulators” (Bioorg Med Chem Lett, 2009).

Active and inactive are the calls of the source. The rule behind the calls is not given here.

Data set [1] in a line: Intrinsic clearance in human liver microsomes assessed per mg of protein. Type of data set: ADME, Microsome. The essentials: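 Stability in human liver microsomes reported as intrinsic clearance, µL/min/mg microsomal protein.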
(In general: Microsomes from liver hold many membrane-bound enzymes, among them those of drug oxidation.)

A short description of data set [2]: Intrinsic clearance in rat liver microsomes assessed per mg of protein. It is filed as ADME, Microsome. The method in brief:
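Rat liver microsomes; stability expressed as intrinsic clearance in µL/min/mg of microsomal protein.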

Data set [3] concerns the target T1, Extracellular calcium-sensing receptor (Homo sapiens, UniProt P41180).
T1 sequence (P41180 whole entry): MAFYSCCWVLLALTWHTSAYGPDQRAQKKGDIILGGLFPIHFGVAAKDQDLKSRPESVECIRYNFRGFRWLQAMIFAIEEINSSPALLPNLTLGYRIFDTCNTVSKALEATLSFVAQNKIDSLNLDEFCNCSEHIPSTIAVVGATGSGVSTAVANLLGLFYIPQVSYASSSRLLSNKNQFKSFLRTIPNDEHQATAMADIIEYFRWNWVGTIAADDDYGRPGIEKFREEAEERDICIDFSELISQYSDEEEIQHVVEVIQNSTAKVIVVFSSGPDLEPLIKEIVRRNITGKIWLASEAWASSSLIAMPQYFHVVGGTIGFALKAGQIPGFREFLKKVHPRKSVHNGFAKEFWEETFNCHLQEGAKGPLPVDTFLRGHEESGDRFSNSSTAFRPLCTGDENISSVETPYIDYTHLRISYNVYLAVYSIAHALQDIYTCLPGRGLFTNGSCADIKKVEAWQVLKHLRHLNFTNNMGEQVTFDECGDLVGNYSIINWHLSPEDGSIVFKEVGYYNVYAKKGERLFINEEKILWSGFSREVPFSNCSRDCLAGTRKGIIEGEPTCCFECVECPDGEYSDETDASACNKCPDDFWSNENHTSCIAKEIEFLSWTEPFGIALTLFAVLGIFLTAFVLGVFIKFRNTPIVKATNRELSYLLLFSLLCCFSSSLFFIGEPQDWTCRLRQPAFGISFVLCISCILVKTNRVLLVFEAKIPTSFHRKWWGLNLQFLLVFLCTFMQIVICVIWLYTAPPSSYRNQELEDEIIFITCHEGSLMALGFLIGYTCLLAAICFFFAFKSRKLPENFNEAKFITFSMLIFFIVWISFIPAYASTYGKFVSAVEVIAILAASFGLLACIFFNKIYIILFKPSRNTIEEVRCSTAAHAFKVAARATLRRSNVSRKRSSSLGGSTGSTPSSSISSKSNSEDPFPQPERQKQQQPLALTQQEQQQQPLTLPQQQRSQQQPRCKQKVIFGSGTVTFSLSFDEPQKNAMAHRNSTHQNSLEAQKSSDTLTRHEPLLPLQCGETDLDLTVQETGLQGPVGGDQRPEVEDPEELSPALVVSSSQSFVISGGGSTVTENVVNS
In words: Negative allosteric modulator activity at human recombinant calcium sensing receptor expressed in HEK cells. It is filed as functional, cell-based, HEK293. The method in brief: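 Human recombinant CaSR expressed in HEK cells; potency from n = 3 determinations.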

A short description of data set [4]: Lipophilicity, log D of the compound. It is filed as physicochemical. The note with it: octanol/water.
Data set [5] can be described thus: Oral bioavailability in Sprague-Dawley rat. Type of data set: ADME, organism-based. To be noted: in vivo.
Data set [6] is described as follows: Clearance in Sprague-Dawley rat at 1 mg/kg, iv. It is filed as ADME, organism-based. Details: dose 1 mg/kg, route intravenous. The note with it: in vivo. The method in brief: (§1)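 Intravenous dosing at 1 mg/kg to rats; volume of distribution, plasma clearance (mL/min/kg) and half-life derived from the iv plasma profile.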
The nature of data set [7]: Half life in Sprague-Dawley rat at 1 mg/kg, iv. Also noted: dose 1 mg/kg, route intravenous. Type of data set: ADME, organism-based. To be noted: in vivo. The method in brief:
as §1

The nature of data set [8]: Volume of distribution in Sprague-Dawley rat at 1 mg/kg, iv. Also noted: dose 1 mg/kg, route intravenous. The note with it: in vivo. Type of data set: ADME, organism-based. The method in brief: as §1
The test system of data set [9] is Rattus norvegicus. In words: Clearance in Sprague-Dawley rat at 1 mg/kg, iv. To be noted: in vivo.
The nature of data set [10]: Inhibition of cytochrome P450. It is filed as ADME.
Data set [11] can be described thus: Oral bioavailability in Sprague-Dawley rat at 10 mg/kg. Type of data set: ADME, organism-based. The note with it: in vivo. The method in brief:
(§2)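 Oral dosing at 10 mg/kg to rats; total plasma Cmax and oral bioavailability determined from plasma exposure, alongside the 1 mg/kg iv leg.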

Data set [12] deals with Rattus norvegicus. In words: Toxicity in Sprague-Dawley rat assessed as incidence of adverse effect at 500 mg/kg in 4 day drug toleration study. Type of data set: organism-based. Also noted: dose 500 mg/kg. The note with it: in vivo, 96 h. The essentials: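 Rats given 500 mg/kg over a 4 day toleration study, monitored for adverse effects.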
Data set [13] relates to Rattus norvegicus. In words: Increase in PTH (1-84) release response in Sprague-Dawley rat at 10 mg/kg, po by PTH ELISA. Type of data set: functional, organism-based. Also noted: dose 10 mg/kg. In general terms: An ELISA detects its analyte on a solid surface through an enzyme-linked reagent.
Data set [14] in a line: Cmax in Sprague-Dawley rat at 10 mg/kg, po. Type of data set: ADME, organism-based. Also noted: dose 10 mg/kg, route oral. To be noted: in vivo. The essentials: as §2
The target of another data set is hERG (KCNH2) (Homo sapiens, UniProt Q12809). The experiment in a line: Inhibition of human ERG at 10 uM by whole cell voltage clamp technique.
hERG (KCNH2), sequence (Q12809 whole entry): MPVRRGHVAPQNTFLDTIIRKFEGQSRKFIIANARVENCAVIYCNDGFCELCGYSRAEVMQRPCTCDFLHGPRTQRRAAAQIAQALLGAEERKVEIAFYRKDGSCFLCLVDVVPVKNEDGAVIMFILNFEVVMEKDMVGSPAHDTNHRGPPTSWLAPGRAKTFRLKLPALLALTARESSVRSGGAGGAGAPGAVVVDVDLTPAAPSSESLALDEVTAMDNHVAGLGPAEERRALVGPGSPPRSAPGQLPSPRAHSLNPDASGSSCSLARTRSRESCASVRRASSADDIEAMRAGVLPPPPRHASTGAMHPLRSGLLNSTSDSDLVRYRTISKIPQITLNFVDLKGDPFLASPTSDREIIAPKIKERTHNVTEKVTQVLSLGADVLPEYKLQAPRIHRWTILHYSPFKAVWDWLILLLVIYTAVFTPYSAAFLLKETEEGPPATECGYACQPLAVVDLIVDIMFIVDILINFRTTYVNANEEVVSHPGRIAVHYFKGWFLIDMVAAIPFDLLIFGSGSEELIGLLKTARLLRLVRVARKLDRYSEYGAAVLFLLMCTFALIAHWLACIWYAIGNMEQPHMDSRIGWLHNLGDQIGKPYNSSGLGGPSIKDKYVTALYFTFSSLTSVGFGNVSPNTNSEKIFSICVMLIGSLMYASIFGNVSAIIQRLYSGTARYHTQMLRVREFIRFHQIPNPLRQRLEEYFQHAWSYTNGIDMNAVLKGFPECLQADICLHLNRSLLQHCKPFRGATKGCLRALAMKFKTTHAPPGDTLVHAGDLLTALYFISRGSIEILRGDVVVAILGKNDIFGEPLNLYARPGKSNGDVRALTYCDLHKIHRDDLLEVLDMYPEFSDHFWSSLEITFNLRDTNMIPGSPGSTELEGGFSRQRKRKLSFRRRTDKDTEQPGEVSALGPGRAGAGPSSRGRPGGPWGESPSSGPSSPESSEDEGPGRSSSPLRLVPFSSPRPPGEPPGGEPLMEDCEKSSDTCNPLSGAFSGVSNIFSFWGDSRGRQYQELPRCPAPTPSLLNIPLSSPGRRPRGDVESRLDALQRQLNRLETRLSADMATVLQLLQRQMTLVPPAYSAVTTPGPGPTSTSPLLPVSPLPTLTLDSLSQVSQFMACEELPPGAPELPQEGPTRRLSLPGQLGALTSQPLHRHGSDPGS
Data set [15] addresses Extracellular calcium-sensing receptor (Homo sapiens) (UniProt P41180). The experiment in a line: Negative allosteric modulator activity at human calcium sensing receptor expressed in HEK cells.

By microsomal CLint is commonly meant a measure of how fast metabolising enzymes remove a compound, apart from limits set by blood flow. A high value points to faster metabolism. The IC50 is the concentration that inhibits the measured activity by half. For `C[C@@H](OC[C@H](O)CNC(C)(C)CC1Cc2ccccc2C1)c1ccccc1C1CC2CC1C1C(C(=O)O)C21` (mixture of isomers), the microsomal CLint in data set [1] was 23 µL/min/mg; in data set [2] it was 38 µL/min/mg. For the same molecule, the half-inhibitory concentration (IC50) in data set [3] was 3.5 µM.

As a reminder, the logD is the decadic logarithm of the distribution of all forms, ionised or not, between an organic phase and buffer at a given pH. A higher logD goes with higher lipophilicity. What is called bioavailability is dose-corrected exposure relative to a reference, in per cent. As a reminder, the clearance is the volume of plasma or blood freed of the substance per unit of time. Low values mean a low capacity for elimination, high ones a high capacity for elimination. As a reminder, the half-life is the time in which the quantity being followed falls by half. Low values mean rapid decline, high ones slow decline. For orientation: Vd means the apparent volume that relates the amount in the body to the concentration in plasma or blood. Read a high Vd as extensive tissue distribution. `Cc1ccc(CC(C)(C)NC[C@@H](O)COc2cc(C3CC4CC3C3C(C(=O)O)C43)ccc2C#N)cc1F` (mixture of isomers) had a logD in data set [4] of 2.3. The bioavailability in [5] is < 10%. The clearance in data set [6] came out at 4.2 L/h/kg. For the same molecule, the half-life in [7] is 1.5 h. Moreover, the microsomal CLint in data set [1] amounted to 15 µL/min/mg; in data set [2] it was 27 µL/min/mg. The Vd in [8] was 5 L/kg. This molecule also yielded a CL with Rattus norvegicus [9] of 4.98 L/h/kg. For the same molecule, in data set [3], the IC50 was 0.023 µM.

Molecule `CC(C)(CC1Cc2ccccc2C1)NC[C@@H](O)COc1cc(C2CC3CC2C2C(C(=O)O)C32)cc(F)c1F` (mixture of isomers) returned a logD in data set [4] of 2.6. The microsomal CLint in data set [1] came out at 19 µL/min/mg; in data set [2], 35 µL/min/mg. The IC50 in data set [3] was 0.056 µM.

`Cc1ccc(CC(C)(C)NC[C@@H](O)COc2cc(C3CC4CC3C3C(C(=O)O)C43)ccc2F)cc1F` (mixture of isomers) showed a microsomal CLint in [1] of 20 µL/min/mg. The half-inhibitory concentration (IC50) in data set [3] turned out to be 0.3 µM.

Turning to `CC(C)(CN1Cc2ccccc2C1=O)NC[C@@H](O)COc1cc(C2CC3CC2C2C(C(=O)O)C32)ccc1C#N` (mixture of isomers), the microsomal CLint in data set [1] was 9 µL/min/mg; in [2], < 10 µL/min/mg. For the same molecule, the IC50 in data set [3] came to 0.35 µM.

Consider `C[C@@H](OC[C@H](O)CNC(C)(C)Cc1ccc(Cl)cc1F)c1ccccc1C1CC2CC1C1C(C(=O)O)C21` (mixture of isomers), for which the logD in data set [4] stood at 2.8. The figures for the microsomal CLint in [1] and in data set [2] were 16 µL/min/mg and 14 µL/min/mg, respectively. In addition, the IC50 in data set [3] turned out to be 0.05 µM.

As for `Cc1ccc(CC(C)(C)NC[C@@H](O)CO[C@H](C)c2ccccc2C2CC3CC2C2C(C(=O)O)C32)cc1Cl` (mixture of isomers), in [4], the logD worked out at 2.6. In addition, in [1], the microsomal CLint amounted to 33 µL/min/mg. For the same molecule, in data set [3], the IC50 amounted to 0.018 µM.

In [4], `CC(C)(CC1Cc2ccccc2C1)NC[C@@H](O)COc1cc(C2CC3CC2C2C(C(=O)O)C32)ccc1C#N` (mixture of isomers) registered a logD of 2. Besides, the bioavailability in [5] is < 10%. The same molecule yielded a clearance in data set [6] of 4.2 L/h/kg. The same molecule had a half-life in data set [7] of 1.5 h. Besides, the values for the microsomal CLint in data set [1] and in [2] were 17 µL/min/mg and 25 µL/min/mg, respectively. Further, the Vd in [8] came to 5 L/kg. Also, in the data set with Rattus norvegicus [9], the CL came to 4.98 L/h/kg. The IC50 in data set [3] stood at 0.006 µM.

Usually Cmax stands for the peak of the concentration-time curve. A word on the inhibition: it is the share of the control response that was lost under treatment. A high value points to a response far below the control. Take `Cc1ccc(CC(C)(C)NC[C@@H](O)CO[C@H](C)c2ccccc2C2CC3CC2C2C(C(=O)O)C32)cc1F` (mixture of isomers): in [4], the logD amounted to 2.4. Besides, the “inhibition (INH)” value in data set [10] was “Not Active”. Moreover, the bioavailability in data set [11] was > 60%. In addition, the Activity entry with Rattus norvegicus [12] is “Non-toxic”. Besides, the outcome in the data set on Rattus norvegicus [13] was Active. Besides, the intrinsic metabolic clearance (microsomal CLint) in data set [1] was 35 µL/min/mg; in data set [2], 45 µL/min/mg. In [14], this molecule gave a Cmax of 1 µM. In addition, the inhibition at 10 µM against hERG (KCNH2) was < 10%. Moreover, the IC50 in [3] came to 0.025 µM.

Regarding `Cc1ccc(CC(C)(C)NC[C@@H](O)COc2cccc(C3CC4CC3C3C(C(=O)O)C43)c2)cc1F` (mixture of isomers), the results for the microsomal CLint in data set [1] and in [2] were 23 µL/min/mg and 38 µL/min/mg, respectively. Further, the half-maximal inhibitory concentration (IC50) in data set [3] was found to be 3.5 µM.

Take `CC(C)(Cc1ccc2ccccc2c1)NC[C@@H](O)COc1cccc(Cl)c1C#N`: the microsomal CLint in data set [1] is 157 µL/min/mg; in data set [2], > 100 µL/min/mg. For the same molecule, the IC50 in data set [3] worked out at 0.023 µM.

For the molecule `CC(C)(CC1Cc2ccccc2C1)NC[C@@H](O)COc1cccc(C2CC3CC2C2C(C(=O)O)C32)c1` (mixture of isomers), the values for the microsomal CLint in [1] and in data set [2] were 15 µL/min/mg and 50 µL/min/mg, respectively. Further, the IC50 in data set [3] came out at 0.9 µM.

In turn, `CC(C)(CC1Cc2ccccc2C1)NC[C@@H](O)COc1cc(CCC(=O)O)cc(F)c1F` [RONACALERET] displayed a logD in [4] of 1.5. In [11], this molecule displayed a bioavailability of 12%. In addition, the result in the data set with Rattus norvegicus [13] was inactive. The intrinsic clearance (microsomal CLint) in data set [1] was < 8 µL/min/mg; in [2], 90 µL/min/mg. This molecule also came in with a Cmax in [14] of 0.3 µM. The IC50 in [15] came out at 0.32 µM; in data set [3], 0.146 µM. Also, the inhibition at 10 µM against hERG (KCNH2) was < 10%.
